Compounds with a hit are over-represented: about 2.1% of the library has one in this group of screens.
LMPTP block = LMPTP (human) inhibition | P24666 | recombinant LMPTP-A, OMFP fluorogenic substrate, fluorescence intensity | inhibition, % at 20 µM | 0.22% of 360,000 active;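 active = compounds that cut the enzyme signal by at least half of the control window in the single-dose screen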
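Test system – LMPTP-A enzyme · Amount – LMPTP-A at 0.625 nM final in the reaction · Buffer or medium – Bis-Tris pH 6.0, DTT, detergent · Reagent – OMFP 400 µM · Doses – single 20 µM dose · Schedule – reaction 50 min, room temperature, dark · Detection – fluorescence intensity of OMFP turnover product · Evaluation – percent inhibition versus substrate-only and uninhibited controls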
GRK2 inh = blocks RNA aptamer binding to human GRK2. 0.59% of 330,000 active. inhibition of aptamer binding, % at 10 µM. bead flow cytometry, FAM-aptamer displacement from GRK2. AID 488847. P25098;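 active = inhibition of aptamer binding above 40%, roughly 3 SD of noise, on plates passing a quality check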;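 note: median bead fluorescence of bound FAM aptamer so fluorescent compounds give negative values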
SUMO1 PPI mod = modulators of human SUMO1-mediated protein-protein interactions; P63165; SUMO1 binding to a labelled peptide, TR-FRET, 1 h; inhibition, % at 20 µM; 0.33% of 360,000 active; AID 602429; in the data active = inhibition above about 37%
STEP inh = inhibitors of human striatal-enriched phosphatase STEP | P54829 | recombinant STEP, OMFP fluorogenic substrate, fluorescence | inhibition, % at 20 µM | 0.25% of 360,000 active | AID 588621;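 active = inhibition at 20 µM, scaled per plate between control wells, above about 37%, limit read from the data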
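Test system: STEP tyrosine phosphatase / Reagent: OMFP at 25 µM / Doses: 20 µM, 1% DMSO / Read-out: percent inhibition scaled to no-enzyme and uninhibited-enzyme controls, plate-pattern corrected / Detection: FITC-channel fluorescence of OMFP product / Medium: Bis-Tris buffer pH 6.0, 2.5 mM DTT, 0.005% Tween 20 / Schedule: 20 min at room temperature, dark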
Scp1 inh = blocks human Scp-1 phosphatase activity. Q9GZU7. Recombinant Scp1, phosphopeptide, malachite green phosphate absorbance. inhibition, % at 20 µM. 0.88% of 340,000 active. AID 493091;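 active = inhibition above about 50% at 20 µM, limit read from the data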
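Test system: SCP-1 catalytic domain; Buffer or medium: Acidic Tris acetate buffer with magnesium and detergent; Also added: Phosphorylated 17-residue peptide substrate; Compound: single 20 µM dose, 1% DMSO; Schedule: enzyme reaction 45 min at room temperature, colour 5 min, stabilisation 30 min; Signal: Phosphate-binding colour reagent, absorbance read at 630 nm.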
DNMT1 inh = inhibitors of human DNMT1; AID 588458; 0.83% of 360,000 active; DNMT1 molecular beacon, Hinp1I cleavage, fluorescence; inhibition (reported as % activation of signal), % at 10 µM; in the data active = inhibition above about 50%
Scp-1 conf = Scp-1 (human) inhibition, single-dose confirmed. shares compounds with Scp1 inh. recombinant SCP-1 catalytic domain, phosphate release, malachite green absorbance. inhibition, % at 20 µM. 61% of 2,500 active
MG interference = colorimetric interference in Scp-1 counter-screen; shares compounds with Scp1 inh; Colorimetric interference counterscreen, malachite green absorbance 630 nm; apparent inhibition (interference), % at 20 µM; 2,500 tested, under 10 active; AID 540313;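 note: compounds added after enzyme reaction finished so only phosphate colour detection is probed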
Scp-1 Tm shift = binds human Scp-1, shifting its melting temperature; Recombinant SCP1, Sypro Orange thermal shift Tm; thermal shift relative to vanadate control, % at 40 µM; 25% of 1,500 active; shares compounds with Scp1 inh; AID 540329;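 active = substances whose mean melting-temperature shift, as a percentage of the reference inhibitor's shift, reaches about 5.3%, limit read from the data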
Of the large screens only hits and unclear results are named; the others gave an inactive call (follow-up assays come after a bar, where shown).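 Rule for the calls, unless noted: active = inhibition of at least 30% at 20 µM; inactive = the rest.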

CCc1nc2ccc(C(=O)Nc3ccc(OC)c(OC)c3)cn2c1N(C)C(=O)Cc1ccccc1	none (no result: GRK2 inh, Scp1 inh)
N=C1C(c2nc3ccccc3s2)=C(O)CN1NC(=O)c1ccccc1[N+](=O)[O-]	none
CC(=O)Nc1ccc(NC(=O)CSc2nc(N)c(NC(=O)c3ccccc3F)c(=O)[nH]2)cc1	Scp1 inh 53 | Scp-1 conf 49 | MG interference inactive | Scp-1 Tm shift inactive
CC(C)[C@@H]1Cc2[nH][nH]c(=O)c2[C@H](c2ccc(F)cc2)O1	none (no result: GRK2 inh, STEP inh, Scp1 inh, DNMT1 inh)
Cc1ccc(S(=O)(=O)c2cn(C)c3cc(N4CCN(C)CC4)c(F)cc3c2=O)cc1	none
O=C(CSc1nc2sccc2c(=O)[nH]1)N1CCN(c2ccccc2)CC1	Scp1 inh 109 | Scp-1 conf 59 | MG interference inactive | Scp-1 Tm shift inactive
O=c1oc2ccccc2c(N2CCCC2)c1[N+](=O)[O-]	none
C=CCn1c(Cc2cccs2)nnc1SCC(=O)NCc1ccco1	Scp1 inh 53.0 | Scp-1 conf 47.2 | MG interference inactive | Scp-1 Tm shift inactive
COc1ccc(C2=CC3=CC(=O)C(C)(O)C(=O)C3=CO2)cc1 (stereo not drawn)	none (no result: LMPTP block, SUMO1 PPI mod, STEP inh, Scp1 inh, DNMT1 inh)
O=C(Nc1ccc(F)c(Cl)c1)c1cc(C2CCCCN2C(=O)CCc2ccccc2)on1 (stereo not drawn)	none (no result: GRK2 inh, Scp1 inh)
CCOC(=O)c1cc(S(=O)(=O)N2CCCC2)cn1C	none
NCCn1c(-c2ccccc2)cc(C(=O)O)c1-c1ccccc1F	none
O=C1NC(=S)SC1=Cc1cccs1	Scp1 inh 53.1 (no result: GRK2 inh) | Scp-1 conf inactive | MG interference inactive
N#C/C(=N\Nc1ccc(S(=O)(=O)N2CCc3ccccc32)cc1)C(N)=S	none
CC(C)C[C@H](NC(=O)/C=C/[C@H]1O[C@@H](n2ccc(=O)[nH]c2=O)[C@H](O)[C@@H]1O)C(=O)O	none (no result: GRK2 inh, Scp1 inh)
Cc1cccc(C)c1NC(=S)NCCCN1CCCC1=O	none | Scp-1 conf inactive | MG interference inactive
CC1(C)CC(N2CCOCC2)=CC(=[N+]2CCOCC2)C1	none
CC1C[N+](=C2C=C(N3CCOCC3)CC(C)(C)C2)CC(C)O1 (stereo not drawn)	Scp1 inh 103 | Scp-1 conf 91 | MG interference inactive | Scp-1 Tm shift inactive
CCN(C(=O)COC(=O)c1ccc(C=O)cc1)c1c(N)n(Cc2ccccc2)c(=O)[nH]c1=O	none
COCCNC(=O)/C(C#N)=C/C=C/c1ccccc1[N+](=O)[O-]	none
CCCCCOc1ccc(C(=O)CCC(=O)NNC(=O)c2ccncc2)cc1	none (no result: GRK2 inh)
COc1cc(NC(=S)NCCCN2CCOCC2)c(OC)cc1Cl	none
COc1cc(NC(=O)c2ccc3c(c2)C(=O)N(CCC(C)C)C3=O)c(C(=O)O)cc1OC	STEP inh 61, Scp1 inh 72 | Scp-1 conf 60 | MG interference inactive | Scp-1 Tm shift 6.1
O=C(CN1C(=O)NC2(CCCCC2)C1=O)Nc1nc2c(F)cc(F)cc2s1	none | Scp-1 conf inactive | MG interference inactive
COCCOC(=O)c1cc(C(=O)c2cc(Cl)ccc2O)coc1=N	Scp1 inh 55.3 | Scp-1 conf inactive | MG interference inactive
COc1ccc(C2/C(=C(/O)c3cnn(-c4ccccc4)c3C)C(=O)C(=O)N2CCN(C)C)cc1OC (stereo not drawn)	none (no result: GRK2 inh)
O=C1NC(=S)SC1=Cc1cc(Br)ccc1O	Scp1 inh 67.2 (no result: GRK2 inh) | Scp-1 conf inactive | MG interference inactive
CCOc1ccc(N(C(C)=O)c2nc(C)cc(C)c2C#N)cc1	none
COc1ccc(CN2CC(C(=O)NCCCOC(C)C)CC2=O)cc1 (stereo not drawn)	none | Scp-1 conf inactive | MG interference inactive
CCOC(=O)c1ccc(NC(=O)CSc2nnc(-c3cccs3)n2C)cc1	Scp1 inh 105 | Scp-1 conf inactive | MG interference inactive
CCCc1nc2sc3ccccc3c(=O)c2c(=O)n1Cc1ccc(OC)cc1	none
CC1CC2C3CCC4=CC(=O)CCC4(C)C3CCC2(C)C1(O)C(=O)CO (stereo not drawn)	Scp1 inh 59 (no result: GRK2 inh) | Scp-1 conf inactive | MG interference inactive
CCOc1ccc(-n2c(SCc3nc(-c4ccc(C)cc4)no3)nnc2-c2ccncc2)cc1	none
COc1ccccc1NC(=S)NNC(=O)c1ccccc1Br	none
O=C(COC(=O)/C=C/c1ccco1)Nc1ccc(F)cc1Cl	Scp1 inh 50 | Scp-1 conf 36 | MG interference inactive | Scp-1 Tm shift inactive
COc1ccccc1OCc1nnc(SCC(=O)NCc2ccco2)n1Cc1ccco1	Scp1 inh 94.6 | Scp-1 conf 87.7 | MG interference inactive | Scp-1 Tm shift inactive
N#C/C(=C(/O)COC(=O)c1ccc(C#N)cc1)c1nc2ccccc2s1	none
COc1cccc(NC(=O)C2CCCN(S(=O)(=O)c3cccc4cccnc34)C2)c1 (stereo not drawn)	Scp1 inh 86 | Scp-1 conf inactive | MG interference inactive
CCC(C)SCC(=O)Nc1ccc(S(=O)(=O)N2CCOCC2)cc1OC (stereo not drawn)	none
CC[C@H](C)[C@H](NC(N)=O)C(=O)Nc1ccc(S(=O)(=O)NC(C)C)cc1	none
COc1cccc(/C=C2/NC(=O)N(CC(=O)Nc3ccc(C)cc3)C2=O)c1OCc1cccc(C(=O)O)c1	Scp1 inh 79 | Scp-1 conf 72 | MG interference inactive | Scp-1 Tm shift inactive
O=[N+]([O-])c1ccc(-c2n(-c3ccccn3)c3ccccc3[n+]2-c2ccccn2)cc1	none
COc1ccc(N2CCN(C(CNC(=O)CC(C)(C)C)c3ccc4c(c3)OCO4)CC2)cc1 (stereo not drawn)	Scp1 inh 63.6 | Scp-1 conf inactive | MG interference inactive
CCCCN(C(=O)c1ccc(Cl)c(S(=O)(=O)N2CCOCC2)c1)c1c(N)n(CCC)c(=O)[nH]c1=O	Scp1 inh 58 | Scp-1 conf inactive | MG interference inactive
O=C(CSc1ccsc1[N+](=O)[O-])NCc1ccco1	Scp1 inh 56.7 | Scp-1 conf 61.1 | MG interference inactive | Scp-1 Tm shift inactive
O=C(CCN1C(=O)C2CCCCC2C1=O)Nc1nc2ccc(F)cc2s1 (stereo not drawn)	none | Scp-1 conf inactive | MG interference inactive
